The format of the data set is in vivo, Sprague-Dawley rats. The following applies: for T max / half-life: Normal rats, oral Gandi capsule 80 mg kg^-1, plasma, n = 6, mean ± SD; for concentration at 2 h / half-life: male, Sprague-Dawley, rat, plasma, po; for concentration at 2 h: 80 mg kg^-1 Gandi capsule; for half-life: 80 mg/kg, T 1/2 z. The method, boiled down: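 Diabetes was induced by a single ip STZ dose of 45 mg kg−1 in citrate buffer (0.1 mol L−1, pH 4.5), with blood glucose >16.7 mmol L−1 after 1 week; rats were dosed on day 10. Rats were fasted 12 h, then given capsule contents in 0.3% CMC-Na orally; n = 6/group. Plasma was sampled 0–48 h, precipitated with IS in methanol and analysed by positive-ion LC-MS/MS; results are mean ± SD, compared by t-test.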

On to `COC(=O)C1=CO[C@@H](O[C@@H]2O[C@H](CO)[C@@H](O)[C@H](O)[C@H]2O)[C@@H]2[C@@H](C)[C@@H](O)C[C@H]12` [Loganin, loganin], for which the T max was determined as 1.25 ± 0.35 h, the concentration at 2 h turned out to be 42.6 ng/mL and the half-life (commonly how long it takes for the measured level to halve) was 0.46 ± 0.38 h. Where the note is “oral Gandi capsule, rat plasma, quick elimination phase”, the “Time after oral administration in which the compound can be detected in plasma” value was not above 2.5 h.

In turn, `O=C(O)[C@H]1O[C@@H](Oc2cc3oc(-c4ccccc4)cc(=O)c3c(O)c2O)[C@H](O)[C@@H](O)[C@@H]1O` [Baicalin, baicalin] had a T max of 1.50 ± 1.40 h, a concentration at 2 h of 723 ng/mL and a half-life of 9.45 ± 2.87 h.

In turn, `COc1c(O)cc(O)c2c(=O)cc(-c3ccccc3)oc12` [Wogonin, wogonin] gave a concentration at 2 h of 54.9 ng/mL and a half-life of 1.52 ± 0.25 h.

The values are drawn from publication PMC9078286 (RSC Advances, 2018).
